The values that follow come from ChEMBL document CHEMBL3351752, “Discovery and in vivo evaluation of alcohol-containing benzothiazoles as potent dual-targeting bacterial DNA supercoiling inhibitors” (Bioorg Med Chem Lett, 2014).

Each structure is given as a SMILES string. In brackets after ≈: the same amount, converted by molar mass. Activity calls are given as the source filed them. The rule behind the calls is not given here.

For series [1], the system named is Staphylococcus aureus. The experiment in a line: Antimicrobial activity against methicillin-sensitive Staphylococcus aureus infected in neutropenic mouse assessed as log reduction in colony forming units at 30 mg/kg, iv administered as single dose measured 24 hrs post infection relative to control. Format: functional, organism-based. Also noted: dose 30 mg/kg. Put shortly:
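Thigh infection in neutropenic female CD-1 mice (18–22 g), made neutropenic with ip cyclophosphamide (150 mg/kg day −4, 100 mg/kg day −1). Thighs inoculated with about 2 × 10^5 CFU of MSSA S. aureus ATCC 19636 from fresh overnight culture. Single iv dose at 30 mg/kg. Thighs harvested at 24 h, homogenized in saline on ice, serial dilutions plated on charcoal plates, colonies counted; log CFU reduction taken versus matched controls.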

The subject of series [2] is Staphylococcus aureus. The experiment in a line: Antibacterial activity against Staphylococcus aureus ATCC 29213 assessed as growth inhibition. Format: functional.
For series [3], the system named is Streptococcus pyogenes. In words: Antibacterial activity against Streptococcus pyogenes 51339 assessed as growth inhibition. Format: functional.
The subject of another series is Haemophilus influenzae. In words: Antibacterial activity against Haemophilus influenzae 49247 assessed as growth inhibition. Format: functional.
For series [4], the system named is Staphylococcus aureus. The experiment in a line: Antimicrobial activity against Staphylococcus aureus harboring GyrB T173N mutant assessed as growth inhibition. Format: functional.
The subject of series [5] is Streptococcus pyogenes. The experiment in a line: Antimicrobial activity against Streptococcus pyogenes harboring ParE A53S mutant assessed as growth inhibition. It counts as functional.
Series [6] has as its system Staphylococcus aureus. The experiment in a line: Antibacterial activity against Staphylococcus aureus ATCC 29213 assessed as growth inhibition in presence of 50% horse serum. Format: functional.
The subject of series [7] is Staphylococcus aureus. In words: Ratio of MIC for Staphylococcus aureus ATCC 29213 assessed as growth inhibition in presence of 50% horse serum to MIC for Staphylococcus aureus ATCC 29213 assessed as growth inhibition. It counts as functional.
Series [8] concerns Staphylococcus aureus. The experiment in a line: Inhibition of Staphylococcus aureus DNA gyrase ATPase subunit GyrA2/GyrB2 after 60 mins by malachite green staining assay.
A short description of series [9]: Fraction unbound in mouse plasma by ultracentrifugation. Format: ADME, cell-free. Put shortly:
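Compound at 10 µM (1% DMSO) was equilibrated in neat plasma at 37 °C for 60 min. Duplicate aliquots were ultracentrifuged at 250,000g for 4.2 h at 37 °C. Free compound in the plasma-water supernatant was compared with uncentrifuged samples incubated alike. Uncentrifuged samples kept at 20 °C checked degradation, and diltiazem served as stability control. Analysis was by LCMS.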

The subject of series [10] is Staphylococcus aureus. The experiment in a line: Antimicrobial activity against Staphylococcus aureus ATCC 19636 infected in neutropenic mouse assessed as reduction in colony forming units at 30 mg/kg, iv administered as single dose measured 24 hrs post infection relative to control. Format: functional, organism-based. Also noted: dose 30 mg/kg.
Series [11] relates to Staphylococcus aureus. The experiment in a line: Antimicrobial activity against Staphylococcus aureus ATCC 19636 infected in neutropenic mouse assessed as reduction in colony forming units at 100 mg/kg, po administered as single dose measured 24 hrs post infection relative to control. It counts as functional, organism-based. More on the design: dose 100 mg/kg.
Series [12] deals with Staphylococcus aureus. In words: Antimicrobial activity against Staphylococcus aureus ATCC 19636 infected in neutropenic mouse assessed as reduction in colony forming units at 25 mg/kg, iv administered as single dose measured 24 hrs post infection relative to control. It counts as functional, organism-based. More on the design: dose 25 mg/kg.
Series [13] deals with Staphylococcus aureus. The experiment in a line: Antimicrobial activity against methicillin-sensitive Staphylococcus aureus infected in neutropenic mouse assessed as log reduction in colony forming units at 100 mg/kg, iv administered at 2, 4 and 6 hrs post-inoculation measured 24 hrs post infection relative to control. Format: functional.
The subject of series [14] is Staphylococcus aureus. The experiment in a line: Antimicrobial activity against methicillin-sensitive Staphylococcus aureus infected in neutropenic mouse assessed as reduction in colony forming units administered iv at 2, 4 and 6 hrs post-inoculation measured 24 hrs post infection relative to control. It counts as functional, organism-based.
Series [15] has as its system Staphylococcus aureus. In words: Antimicrobial activity against methicillin-sensitive Staphylococcus aureus infected in neutropenic mouse assessed as log reduction in colony forming units at 30 mg/kg, iv administered at 2, 4 and 6 hrs post-inoculation measured 24 hrs post infection relative to control. Format: functional.

Consider `CN[C@H](CC(C)C)C(=O)N[C@H]1C(=O)N[C@@H](CC(N)=O)C(=O)N[C@H]2C(=O)N[C@H]3C(=O)N[C@H](C(=O)N[C@H](C(=O)O)c4cc(O)cc(O)c4-c4cc3ccc4O)[C@H](O)c3ccc(c(Cl)c3)Oc3cc2cc(c3O[C@@H]2O[C@H](CO)[C@@H](O)[C@H](O)[C@H]2O[C@H]2C[C@](C)(N)[C@H](O)[C@H](C)O2)Oc2ccc(cc2Cl)[C@H]1O`, for which the outcome in the series with Staphylococcus aureus [1] was Active.

As for `CCNC(=O)Nc1nc2cc(-c3cnc(CO)nc3)cc(-c3ccccn3)c2s1`, the MIC turned out to be 0.03 µg/mL (≈ 0.0738 µM) with Staphylococcus aureus [2]; 0.06 µg/mL (≈ 0.148 µM) in the series with Streptococcus pyogenes [3]; 0.25 µg/mL (≈ 0.615 µM) in the series on Haemophilus influenzae; 0.25 µg/mL (≈ 0.615 µM) with Staphylococcus aureus [4]; 0.5 µg/mL (≈ 1.23 µM) in the series on Streptococcus pyogenes [5]; 0.06 µg/mL in the series on Staphylococcus aureus [6]. The Ratio in the series with Staphylococcus aureus [7] is 2.

As usually defined, the fraction unbound is the share of the substance not bound to proteins or other matrix. Consider `CCNC(=O)Nc1nc2cc(-c3cnc(C(C)(C)O)nc3)cc(-c3ccccn3)c2s1`, for which the MIC with Staphylococcus aureus [2] came out at 0.06 µg/mL (≈ 0.138 µM); in the series with Streptococcus pyogenes [3] it was 0.12 µg/mL (≈ 0.276 µM); with Haemophilus influenzae, 1 µg/mL (≈ 2.3 µM); with Staphylococcus aureus [4], 0.25 µg/mL (≈ 0.575 µM); in the series with Streptococcus pyogenes [5], 1 µg/mL (≈ 2.3 µM); with Staphylococcus aureus [6] it was 0.25 µg/mL. For the same molecule, the Ratio in the series on Staphylococcus aureus [7] stood at 4. In the series on Staphylococcus aureus [8], the inhibitory concentration came out at 0.006 µg/mL. This molecule registered a fraction unbound in series [9] of 0.051. Further, the outcome in the series with Staphylococcus aureus [10] and with Staphylococcus aureus [11] was Active.

For the molecule `CCNC(=O)Nc1nc2cc(-c3cnc(C(C)(C)O)nc3)cc(-c3cc(CN4CC(C)(O)C4)ccn3)c2s1`, the MIC in the series on Staphylococcus aureus [2] amounted to 0.5 µg/mL (≈ 0.937 µM); with Streptococcus pyogenes [3], 0.12 µg/mL (≈ 0.225 µM); in the series on Haemophilus influenzae, 4 µg/mL (≈ 7.5 µM); in the series on Staphylococcus aureus [6], 0.5 µg/mL. In the series with Staphylococcus aureus [8], the inhibitory concentration came to 0.011 µg/mL. In [9], this molecule yielded a fraction unbound of 0.223.

For `CC(=O)NC[C@H]1CN(c2ccc(N3CCOCC3)c(F)c2)C(=O)O1`, in the series with Staphylococcus aureus [12], the outcome was Active.

Consider `CCNC(=O)Nc1nc2cc(-c3cnc(C(C)(C)O)nc3)cc(-c3cc(CN4CCCC4)ccn3)c2s1`, for which the MIC in the series with Staphylococcus aureus [2] came out at 0.5 µg/mL (≈ 0.966 µM); in the series on Streptococcus pyogenes [3], 0.5 µg/mL (≈ 0.966 µM); with Haemophilus influenzae it was 4 µg/mL (≈ 7.73 µM); with Staphylococcus aureus [6], 0.5 µg/mL. In the series with Staphylococcus aureus [8], this molecule came in with an inhibitory concentration of 0.012 µg/mL. In series [9], this molecule showed a fraction unbound of 0.067.

Consider `CCNC(=O)Nc1nc2cc(-c3cnc(C(C)(C)O)nc3)cc(-c3cc(CN4CC(O)C4)ccn3)c2s1`, for which the MIC with Staphylococcus aureus [2] stood at 1 µg/mL (≈ 1.92 µM); in the series on Streptococcus pyogenes [3] it was 0.25 µg/mL (≈ 0.481 µM); in the series with Haemophilus influenzae it was 2 µg/mL (≈ 3.85 µM); with Staphylococcus aureus [6], 1 µg/mL. Also, in the series with Staphylococcus aureus [8], the inhibitory concentration came out at 0.004 µg/mL. In addition, the fraction unbound in series [9] was 0.22.

With `CCNC(=O)Nc1nc2cc(-c3cnc(C(C)(C)O)nc3)cc(-c3cc(CN4CC[C@@H](OC)C4)ccn3)c2s1`, the MIC in the series on Staphylococcus aureus [2] amounted to 0.25 µg/mL (≈ 0.456 µM); in the series with Streptococcus pyogenes [3] it was 0.25 µg/mL (≈ 0.456 µM); with Haemophilus influenzae, 4 µg/mL (≈ 7.3 µM); with Staphylococcus aureus [6], 0.5 µg/mL. Besides, the inhibitory concentration in the series on Staphylococcus aureus [8] was determined as 0.009 µg/mL. The fraction unbound in series [9] turned out to be 0.09.

Regarding `CO[C@@H]1[C@@H](OC(N)=O)[C@@H](O)[C@H](Oc2ccc3c(O)c(NC(=O)c4ccc(O)c(CC=C(C)C)c4)c(=O)oc3c2C)OC1(C)C`, the result with Staphylococcus aureus [10] was Active.

In the case of `CCNC(=O)Nc1nc2cc(-c3cnc(C(C)O)nc3)cc(-c3ccccn3)c2s1` (centres undefined), the MIC with Staphylococcus aureus [2] amounted to 0.03 µg/mL (≈ 0.0713 µM); in the series with Streptococcus pyogenes [3], 0.06 µg/mL (≈ 0.143 µM); in the series with Haemophilus influenzae it was 0.5 µg/mL (≈ 1.19 µM); in the series on Staphylococcus aureus [4], 0.25 µg/mL (≈ 0.595 µM); with Streptococcus pyogenes [5] it was 1 µg/mL (≈ 2.38 µM); in the series on Staphylococcus aureus [6], 0.12 µg/mL. In addition, in the series with Staphylococcus aureus [7], the Ratio was determined as 4.

In the case of `CCNC(=O)Nc1nc2cc(-c3cnc(C(C)(C)O)nc3)cc(-c3cc(CN4CCC(F)(F)C4)ccn3)c2s1`, the MIC was 0.06 µg/mL (≈ 0.108 µM) with Staphylococcus aureus [2], 0.03 µg/mL (≈ 0.0542 µM) with Streptococcus pyogenes [3], over 16 µg/mL in the series with Haemophilus influenzae and 0.25 µg/mL with Staphylococcus aureus [6]. Also, in the series on Staphylococcus aureus [8], the inhibitory concentration is 0.007 µg/mL. In series [9], this molecule gave a fraction unbound of 0.041.

`CCNC(=O)Nc1nc2cc(-c3cnc(C(C)(C)O)nc3)cc(-c3cc(CN4CC(OC)C4)ccn3)c2s1`: the MIC with Staphylococcus aureus [2] came out at 0.12 µg/mL (≈ 0.225 µM); in the series with Streptococcus pyogenes [3], 0.12 µg/mL (≈ 0.225 µM); in the series with Haemophilus influenzae it was 2 µg/mL (≈ 3.75 µM); in the series on Staphylococcus aureus [6], 0.25 µg/mL. In the series with Staphylococcus aureus [8], this molecule showed an inhibitory concentration of 0.011 µg/mL. The molecule also displayed a fraction unbound in [9] of 0.11.

For `CCNC(=O)Nc1nc2cc(-c3cnc(N4CCC(CC)(C(=O)O)CC4)nc3)cc(-c3ccccn3)c2s1`, the FC in the series with Staphylococcus aureus [13] is recorded as 4; with Staphylococcus aureus [15], under 3. Moreover, the MIC with Staphylococcus aureus [2] worked out at 0.06 µg/mL (≈ 0.113 µM); in the series on Streptococcus pyogenes [3], 0.06 µg/mL (≈ 0.113 µM); in the series with Haemophilus influenzae it was 4 µg/mL (≈ 7.52 µM); in the series with Staphylococcus aureus [4], 0.25 µg/mL (≈ 0.47 µM); in the series with Streptococcus pyogenes [5], 0.5 µg/mL (≈ 0.94 µM); in the series with Staphylococcus aureus [6], 4 µg/mL. Further, in the series with Staphylococcus aureus [7], the Ratio stood at 64. In the series with Staphylococcus aureus [14], the Activity result was “Dose-dependent effect”.

Regarding `CCNC(=O)Nc1nc2cc(-c3cnc(C(C)(C)O)nc3)cc(-c3cc(CN4CCC(C)(O)C4)ccn3)c2s1` (centres undefined), the MIC with Staphylococcus aureus [2] stood at 0.5 µg/mL (≈ 0.913 µM); with Streptococcus pyogenes [3], 0.25 µg/mL (≈ 0.456 µM); in the series on Haemophilus influenzae, 8 µg/mL (≈ 14.6 µM); in the series on Staphylococcus aureus [6], 0.25 µg/mL. This molecule returned an inhibitory concentration in the series with Staphylococcus aureus [8] of 0.008 µg/mL. The molecule also showed a fraction unbound in series [9] of 0.194.

Consider `CCNC(=O)Nc1nc2cc(-c3cnc(N4CCC(CC)(C(=O)O)CC4)nc3)cc(/C=N/OC)c2s1`, for which the values for the FC in the series on Staphylococcus aureus [13] and in the series with Staphylococcus aureus [15] were 4 and under 3, respectively. The MIC with Staphylococcus aureus [2] is 0.12 µg/mL (≈ 0.235 µM). Moreover, in the series on Staphylococcus aureus [14], the Activity entry is “Dose-dependent effect”.
